Counter-ions that a name gives are not always drawn. A value given as a limit tells only on which side of the number the result lay.

The target of one assay is T1, Kir1.1 (S44D) (Rattus norvegicus, UniProt P35560, S44D).
T1 sequence (P35560 1-391 S44D): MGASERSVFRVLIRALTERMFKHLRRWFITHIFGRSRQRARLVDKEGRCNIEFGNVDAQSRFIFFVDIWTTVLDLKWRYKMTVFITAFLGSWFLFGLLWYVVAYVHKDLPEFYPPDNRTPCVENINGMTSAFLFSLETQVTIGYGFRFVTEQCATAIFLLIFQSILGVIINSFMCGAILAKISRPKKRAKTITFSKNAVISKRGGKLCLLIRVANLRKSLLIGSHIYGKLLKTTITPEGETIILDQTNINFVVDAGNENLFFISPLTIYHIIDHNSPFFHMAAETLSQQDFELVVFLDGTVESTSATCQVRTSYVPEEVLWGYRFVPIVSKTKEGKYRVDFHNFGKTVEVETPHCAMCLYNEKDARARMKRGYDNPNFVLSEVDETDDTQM
The assay can be described thus: Tl+ flux assay, tetracycline-inducible Kir1.1-S44D T-REx-HEK-293 cells. Type of assay: cell-based. Particulars: IC50 Kir1.1, Tl+ flux, mean ± SEM (n = 3). An outline of the steps:
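Monoclonal C1 T-REx-HEK-293 Kir1.1-S44D cells were grown in DMEM with 10% FBS, penicillin/streptomycin, 5 μg/mL blasticidin S and 250 μg/mL hygromycin. Channel expression was induced overnight with tetracycline. Cells were loaded with FluoZin-2 and pre-treated with test compound from 1:3 serial dilutions. Extracellular Tl+ was then added and fluorescence imaged kinetically at 20–23°C. CRC, mean ± SEM, n = 3.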
Consider `N#Cc1ccc(OCC(O)Cn2c(=N)n(Cc3ccccc3)c3ccccc32)cc1` (centres unmarked) [Compound 12, 4-(3-(3-benzyl-2-imino-2,3-dihydro-1H-benzo[d]imidazol-1-yl)-2-hydroxypropoxy)benzonitrile], for which the IC50 is 15.7 ± 2.1 µM.

Regarding `COc1cccc(Cn2c(=N)n(CC(O)COc3ccc(C)cc3)c3ccccc32)c1` (centres unmarked) [Compound 24, 1-(2-imino-3-(3-methoxybenzyl)-2,3-dihydro-1H-benzo[d]imidazol-1-yl)-3-(p-tolyloxy)propan-2-ol], the IC50 was determined as 13.7 ± 4.4 µM. The same measure, in the same setting: the value for `N=c1n(Cc2ccc(Cl)cc2)c2ccccc2n1CC(O)COc1ccc(Cl)cc1` (centres unmarked) [Compound 23, 1-(3-(4-chlorobenzyl)-2-imino-2,3-dihydro-1H-benzo[d]imidazol-1-yl)-3-(4-chlorophenoxy)propan-2-ol] was 6.53 ± 3.9 µM; that for `Cc1cc(C)cc(OCC(O)Cn2c(=N)n(Cc3ccccc3)c3ccccc32)c1` (centres unmarked) [Compound 20, 1-(3-benzyl-2-imino-2,3-dihydro-1H-benzo[d]imidazol-1-yl)-3-(3,5-dimethylphenoxy)propan-2-ol] was 16 ± 2 µM; that for `N=c1n(Cc2ccccc2)c2ccccc2n1CC(O)COc1ccc(Cc2ccccc2)cc1` (centres unmarked) [Compound 10, 1-(3-benzyl-2-imino-2,3-dihydro-1H-benzo[d]imidazol-1-yl)-3-(4-benzylphenoxy)propan-2-ol] was 6.13 ± 0.23 µM. Still for that read-out and setting: the value for `N#Cc1ccc(F)c(OCC(O)Cn2c(=N)n(Cc3ccccc3)c3ccccc32)c1` (centres unmarked) [Compound 17, 3-(3-(3-benzyl-2-imino-2,3-dihydro-1H-benzo[d]imidazol-1-yl)-2-hydroxypropoxy)-4-fluorobenzonitrile] was 8.27 ± 0.29 µM. The same measure, in the same setting: the value for `COc1ccc(OCC(O)Cn2c(=N)n(Cc3ccccc3)c3ccccc32)cc1` (centres unmarked) [Compound 13, 1-(3-benzyl-2-imino-2,3-dihydro-1H-benzo[d]imidazol-1-yl)-3-(4-methoxyphenoxy)propan-2-ol] was 12.7 ± 1.2 µM; that for `N=c1n(Cc2ccccc2)c2ccccc2n1CC(O)COc1ccc(Cl)cc1Cl` (centres unmarked) [Compound 2, 1-(3-benzyl-2-imino-2,3-dihydro-1H-benzo[d]imidazol-1-yl)-3-(2,4-dichlorophenoxy)propan-2-ol] was 7.07 ± 2.3 µM; that for `N=c1n(Cc2ccccc2)c2ccccc2n1CC(O)CN1CCOCC1` (centres unmarked) [Compound 9, 1-(3-benzyl-2-imino-2,3-dihydro-1H-benzo[d]imidazol-1-yl)-3-morpholinopropan-2-ol] was more than 100 µM. For `N=c1n(Cc2ccccc2)c2ccccc2n1CC(O)COc1cccc(Cl)c1` (centres unmarked) [Compound 18, 1-(3-benzyl-2-imino-2,3-dihydro-1H-benzo[d]imidazol-1-yl)-3-(3-chlorophenoxy)propan-2-ol], the IC50 is 11.7 ± 2.1 µM. The same measure, in the same setting: next, `N=c1n(Cc2ccc(Cl)cc2)c2ccccc2n1CC(O)COc1ccccc1` (centres unmarked) [Compound 22, 1-(3-(4-chlorobenzyl)-2-imino-2,3-dihydro-1H-benzo[d]imidazol-1-yl)-3-phenoxypropan-2-ol]: 14.7 ± 2.1 µM. On the same count and under the same terms, the value for `Cc1ccccc1OCC(O)Cn1c(=N)n(Cc2ccccc2)c2ccccc21` (centres unmarked) [Compound 6, 1-(3-benzyl-2-imino-2,3-dihydro-1H-benzo[d]imidazol-1-yl)-3-(o-tolyloxy)propan-2-ol] was 11.9 ± 2.2 µM. On the same count and under the same terms, the value for `N#Cc1cc(F)cc(OCC(O)Cn2c(=N)n(Cc3ccccc3)c3ccccc32)c1` (centres unmarked) [Compound 19, 3-(3-(3-benzyl-2-imino-2,3-dihydro-1H-benzo[d]imidazol-1-yl)-2-hydroxypropoxy)-5-fluorobenzonitrile] was 14.3 ± 1.5 µM; that for `N=c1n(Cc2ccccc2)c2ccccc2n1CC(O)COc1ccccc1Cl` (centres unmarked) [Compound 15, 1-(3-benzyl-2-imino-2,3-dihydro-1H-benzo[d]imidazol-1-yl)-3-(2-chlorophenoxy)propan-2-ol] was 8.6 ± 1.2 µM. `Cc1ccc(OCC(O)Cn2c(=N)n(C)c3ccccc32)cc1` (centres unmarked) [Compound 25, 1-(2-imino-3-methyl-2,3-dihydro-1H-benzo[d]imidazol-1-yl)-3-(p-tolyloxy)propan-2-ol] yielded an IC50 of 13 ± 2.6 µM. On the same count and under the same terms, next, `N=c1n(Cc2ccccc2)c2ccccc2n1CC(O)COc1ccc(OCc2ccccc2)cc1` (centres unmarked) [Compound 11, 1-(3-benzyl-2-imino-2,3-dihydro-1H-benzo[d]imidazol-1-yl)-3-(4-(benzyloxy)phenoxy)propan-2-ol]: 5.23 ± 0.59 µM.

On to `COc1cccc(OCC(O)Cn2c(=N)n(Cc3ccccc3)c3ccccc32)c1` (centres unmarked) [Compound 14, 1-(3-benzyl-2-imino-2,3-dihydro-1H-benzo[d]imidazol-1-yl)-3-(3-methoxyphenoxy)propan-2-ol], for which the IC50 was 10.1 ± 2.9 µM.

In the case of `N=c1n(Cc2ccccc2)c2ccccc2n1CC(O)COc1ccccc1` (centres unmarked) [Compound 5, 1-(3-benzyl-2-imino-2,3-dihydro-1H-benzo[d]imidazol-1-yl)-3-phenoxypropan-2-ol], the IC50 is 11.7 ± 4.1 µM.

The compound `COc1ccccc1OCC(O)Cn1c(=N)n(Cc2ccccc2)c2ccccc21` (centres unmarked) [Compound 21, 1-(3-benzyl-2-imino-2,3-dihydro-1H-benzo[d]imidazol-1-yl)-3-(2-methoxyphenoxy)propan-2-ol] registered an IC50 of 19.3 ± 1.5 µM.

With `Cc1cccc(OCC(O)Cn2c(=N)n(Cc3ccccc3)c3ccccc32)c1` (centres unmarked) [Compound 4, 1-(3-benzyl-2-imino-2,3-dihydro-1H-benzo[d]imidazol-1-yl)-3-(m-tolyloxy)propan-2-ol], the IC50 was 11.2 ± 2.8 µM. Still for that read-out and setting: the value for `CC(C)c1ccc(OCC(O)Cn2c(=N)n(Cc3ccccc3)c3ccccc32)cc1` (centres unmarked) [Compound 8, 1-(3-benzyl-2-imino-2,3-dihydro-1H-benzo[d]imidazol-1-yl)-3-(4-isopropylphenoxy)propan-2-ol] was 6.77 ± 1.7 µM. Still for that read-out and setting: the value for `N=c1n(Cc2ccccc2)c2ccccc2n1CC(O)COc1ccc(Cl)cc1` (centres unmarked) [Compound 3, 1-(3-benzyl-2-imino-2,3-dihydro-1H-benzo[d]imidazol-1-yl)-3-(4-chlorophenoxy)propan-2-ol] was 6.57 ± 3.8 µM.

For `Cc1cc(OCC(O)Cn2c(=N)n(Cc3ccccc3)c3ccccc32)ccc1Br` (centres unmarked) [Compound 16, 1-(3-benzyl-2-imino-2,3-dihydro-1H-benzo[d]imidazol-1-yl)-3-(4-bromo-3-methylphenoxy)propan-2-ol], the IC50 was 8.53 ± 1.7 µM. Same read-out and setting: the value for `N=c1n(Cc2ccccc2)c2ccccc2n1CC(O)COc1cc(F)cc(F)c1` (centres unmarked) [Compound 7, 1-(3-benzyl-2-imino-2,3-dihydro-1H-benzo[d]imidazol-1-yl)-3-(3,5-difluorophenoxy)propan-2-ol] was 7.57 ± 2.2 µM; that for `Cn1c(=N)n(CC(O)COc2ccc(C(F)(F)F)cc2)c2ccccc21` (centres unmarked) [Compound 26, 1-(2-imino-3-methyl-2,3-dihydro-1H-benzo[d]imidazol-1-yl)-3-(4-(trifluoromethyl)phenoxy)propan-2-ol] was 6.97 ± 2 µM.

Another assay has as its target T2, Kir7.1-M125R (Homo sapiens, UniProt O60928, M125R).
T2 sequence (O60928 1-360 M125R): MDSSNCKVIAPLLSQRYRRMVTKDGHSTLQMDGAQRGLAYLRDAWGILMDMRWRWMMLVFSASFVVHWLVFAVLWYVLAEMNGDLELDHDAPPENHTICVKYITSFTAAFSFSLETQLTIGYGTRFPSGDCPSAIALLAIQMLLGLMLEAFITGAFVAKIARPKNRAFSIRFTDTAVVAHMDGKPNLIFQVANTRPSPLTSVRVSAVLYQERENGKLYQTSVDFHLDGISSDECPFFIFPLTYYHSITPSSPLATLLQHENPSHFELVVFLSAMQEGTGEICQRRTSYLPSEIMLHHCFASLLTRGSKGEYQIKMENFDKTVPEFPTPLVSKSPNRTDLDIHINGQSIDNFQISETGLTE
Nature of the assay: Tl+ flux assay, polyclonal Kir7.1-M125R T-REx-HEK-293 cells.
Conditions: not given
Type of assay: cell-based.
On to `N=c1n(Cc2ccccc2)c2ccccc2n1CC(O)CN1CCOCC1` (centres unmarked) [Compound 9, 1-(3-benzyl-2-imino-2,3-dihydro-1H-benzo[d]imidazol-1-yl)-3-morpholinopropan-2-ol], for which the “activity toward Kir7.1” value is reported as “lost activity”. On the same count and under the same terms, the value for `N=c1n(Cc2ccccc2)c2ccccc2n1CC(O)COc1ccc(OCc2ccccc2)cc1` (centres unmarked) [Compound 11, 1-(3-benzyl-2-imino-2,3-dihydro-1H-benzo[d]imidazol-1-yl)-3-(4-(benzyloxy)phenoxy)propan-2-ol] was “lost activity”.

For the next assay, the system named is Kir1.1.
Experiment: not given
Particulars: read-out: Kir1.1 inhibitor potency; ref Lewis et al., [2009]; cited from earlier work.
For `O=[N+]([O-])c1ccc(CN2CCOCCOCCN(Cc3ccc([N+](=O)[O-])cc3)CCOCC2)cc1` [VU590, 7,13-bis[(4-nitrophenyl)methyl]-1,4,10-trioxa-7,13-diazacyclopentadecanedihydrochloride], the IC50 was approximately 0.3 µM.

Another assay relates to Kir7.1.
Experiment: not given
The conditions noted are these: read-out: IC50 Kir7.1; ref Lewis et al., [2009]; cited from earlier work.
Take `O=[N+]([O-])c1ccc(CN2CCOCCOCCN(Cc3ccc([N+](=O)[O-])cc3)CCOCC2)cc1` [VU590, 7,13-bis[(4-nitrophenyl)methyl]-1,4,10-trioxa-7,13-diazacyclopentadecanedihydrochloride]: the IC50 was approximately 8 µM.

Values taken from PMC3254186 (Frontiers in Pharmacology, 2011).
